ChEMBL document CHEMBL1147089, “Protein protein interaction inhibition (2P2I) combining high throughput and virtual screening: Application to the HIV-1 Nef protein” (Proc Natl Acad Sci U S A, 2007)
The source made the active and inactive calls. No cut-off for these calls is given here.

Experiments:
COS-7 [1] = test: Inhibition of HIV1 Nef-SH3Hck interaction in COS7 cells at 20 uM after 36 hrs by mammalian two-hybrid assay; type: cell-based; conditions: Human immunodeficiency virus 1
How it was run: (§1)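 Firefly luciferase reports interaction, Renilla luciferase (from GAL4–SH3Hck construct) normalizes transfection and viability; inhibition from reduced LucFF:LucRN ratio. Dose series 2–32 μM; screening at 20 μM.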

[2] = Binding affinity to HIV1 Nef by isothermal titration calorimetry method; parameters: species or system Human immunodeficiency virus 1
How it was run: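 Nef57–205 dialyzed in ITC buffer (20 mM Hepes pH 7.0, 100 mM NaCl, 5% DMSO), 15–25 μM in cell; inhibitor 300–400 μM in same buffer (DMSO 5%) injected 10–15 μl every 300 s at 25°C; heat of dilution into buffer alone subtracted; apparent KD from titration.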

[3] = Toxicity against african green monkey COS7 cells assessed as cell viability upto 100 uM; type: cell-based; conditions: chlorocebus aethiops, cos-7
COS-7 [4] = test: Reduction of HIV1 Nef-SH3Hck protein interaction in COS7 cells assessed as reduction of LucFF:LucRN ratio at 32 uM after 36 hrs by mammalian two-hybrid assay; type: cell-based; parameters: scale not given: the % may be the effect or the level left; conditions: Human immunodeficiency virus 1; how it was run: as §1
[5] = molecular target: T1, DNA-binding protein inhibitor ID-1 (Homo sapiens) (UniProt P41134); test: Reduction of Id-MyoD interaction in COS7 cells at 32 uM after 36 hrs by mammalian two-hybrid assay; type: cell-based; parameters: scale not given: the % may be the effect or the level left; conditions: COS-7
T1 sequence (whole entry): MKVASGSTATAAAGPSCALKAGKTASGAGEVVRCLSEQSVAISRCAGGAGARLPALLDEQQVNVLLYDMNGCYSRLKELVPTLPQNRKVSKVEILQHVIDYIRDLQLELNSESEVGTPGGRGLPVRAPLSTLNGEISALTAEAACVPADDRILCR
How it was run: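 Specificity counterscreen: Id–MyoD mammalian two-hybrid in COS7 cells, compounds at 2, 4, 8, 16, 32 μM for 36 h; read-out as normalized firefly:Renilla luciferase ratio.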

[6] = test system: Human immunodeficiency virus 1; test: Reduction of HIV1 Nef-mediated MHC class 1 down regulation in human PBMC after 3 hrs
[7] = test system: Human immunodeficiency virus 1; test: Reduction in HIV1 Nef-mediated CD4 down regulation in human PBMC after 3 hrs
[8] = test system: Human immunodeficiency virus 1; test: Reduction of HIV1 Nef-SH3Hck protein interaction at 0.1 uM by GST pull-down method

Row | SMILES | inhibition (COS-7 [1]) [%] | Kd [2] [nM] | also measured
1 | Cc1cc(OCc2nc(N)nc(N)c2-c2ccc(Cl)c(Cl)c2)ccc1[N+](=O)[O-] | 57.5 |  | 
2 | CN(C)c1ccc2nc3c(C(=O)O)cc(=O)c(O)c-3oc2c1 | 80.4 | 1300 | 
3 | COc1cc2ccccc2c2cc([N+](=O)[O-])oc12 | 53.8 | 11000 | 
4 | c1ccc(/C(=N/Nc2nc3ccccc3s2)c2ccccn2)cc1.c1ccc(/C(=N\Nc2nc3ccccc3s2)c2ccccn2)cc1 | 57.2 |  | 
5 | CC(C)(C)c1ccc(OCC(=O)Nc2cccc(C(=O)O)c2)cc1 | 75 | 980 | Activity [3]: Non-toxic
6 | O=C(O)CCC(=O)c1ccc2ccc3cccc4ccc1c2c34 | 58.4 |  | 
7 | O=C(O)CCCc1ccc2ccc3ccccc3c2c1 | 63.2 | 6700 | 
8 | CC(C)(C)c1ccc(OC(=O)Nc2ccc(O)c(C(=O)O)c2)cc1 | 73.4 | 1800 | Activity (COS-7 [4]): 77%; Activity [5]: 17%; Activity [6]: Dose-dependent effect; Activity [7]: inactive; Activity [3]: Non-toxic; Activity [8]: Active
